# Assays:
# Assay type in all cases: functional
# Enterococcus faecalis [1] = assay: (§1) Antibacterial activity against Enterococcus faecalis assessed as inhibition of bacterial growth at […] by CLSI broth microdilution method
# Enterococcus faecium [2] = assay: Antibacterial activity against Enterococcus faecium assessed as inhibition of bacterial growth at 0.06 ug/ml by CLSI broth microdilution method
# Method in brief: (§2)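 Clinical isolates from skin/soft tissue, bloodstream and respiratory specimens were tested by broth microdilution per CLSI M7-A7 and M100-S18, with quality controls. Values are the number of isolates inhibited at each concentration, or MIC / percent susceptible. Highest concentration tested was 8 µg/ml for iclaprim and trimethoprim-sulfamethoxazole, and 64 µg/ml for trimethoprim.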
# [3] = test system: Streptococcus sp. 'group B'; assay: Antibacterial activity against Beta-hemolytic Streptococcus group B assessed as inhibition of bacterial growth at 4 ug/ml by CLSI broth microdilution method; method in brief: as §2
# [4] = test system: Streptococcus sp. 'group A'; assay: Antibacterial activity against Beta-hemolytic Streptococcus group A assessed as inhibition of bacterial growth at 8 ug/ml by CLSI broth microdilution method; method in brief: as §2
# [5] = test system: Streptococcus sp. 'group B'; assay: Antibacterial activity against Beta-hemolytic Streptococcus group B assessed as inhibition of bacterial growth at 0.5 ug/ml by CLSI broth microdilution method; method in brief: as §2
# Staphylococcus aureus [6] = assay: Antibacterial activity against Methicillin-resistant Staphylococcus aureus by CLSI broth microdilution method
# [7] = test system: Streptococcus sp. 'group A'; assay: Antibacterial activity against Beta-hemolytic Streptococcus group A assessed as inhibition of bacterial growth at 2 ug/ml by CLSI broth microdilution method; method in brief: as §2
# Staphylococcus aureus [8] = assay: Antibacterial activity against Methicillin-sensitive Staphylococcus aureus by CLSI broth microdilution method
# [9] = test system: Streptococcus sp. 'group A'; assay: Antibacterial activity against Beta-hemolytic Streptococcus group A assessed as inhibition of bacterial growth at 0.03 ug/ml by CLSI broth microdilution method; method in brief: as §2
# Enterococcus faecalis [10] = assay: Antibacterial activity against Enterococcus faecalis assessed as inhibition of bacterial growth at 2 ug/ml by CLSI broth microdilution method; method in brief: as §2
# Staphylococcus aureus [11] = assay: Antibacterial activity against Methicillin-sensitive Staphylococcus aureus assessed as inhibition of bacterial growth at 8 ug/ml by CLSI broth microdilution method
# Method in brief: (§3)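 Recent clinical isolates from skin/soft tissue, bloodstream and respiratory specimens. Tested by broth microdilution per CLSI M7-A7 and M100-S18, with the appropriate quality controls. The thymidine content of the test medium was assessed to rule out artifactual inhibition.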
# [12] = test system: Streptococcus sp. 'group A'; assay: Antibacterial activity against Beta-hemolytic Streptococcus group A assessed as inhibition of bacterial growth at […] by CLSI broth microdilution method
# Enterococcus faecalis [13] = assay: Antibacterial activity against Enterococcus faecalis assessed as inhibition of bacterial growth at >8 ug/ml by CLSI broth microdilution method; method in brief: as §2
# Staphylococcus aureus [14] = assay: Antibacterial activity against Methicillin-resistant Staphylococcus aureus assessed as inhibition of bacterial growth at 0.06 ug/ml by CLSI broth microdilution method; method in brief: as §3
# Enterococcus faecalis [15] = assay: Antibacterial activity against Enterococcus faecalis assessed as inhibition of bacterial growth at 0.03 ug/ml by CLSI broth microdilution method; method in brief: as §2
# Enterococcus faecium [16] = assay: Antibacterial activity against Enterococcus faecium assessed as inhibition of bacterial growth at 8 ug/ml by CLSI broth microdilution method
# Enterococcus faecium [17] = assay: Antibacterial activity against Enterococcus faecium assessed as inhibition of bacterial growth at 0.5 ug/ml by CLSI broth microdilution method
# Enterococcus faecium [18] = assay: Antibacterial activity against Enterococcus faecium assessed as inhibition of bacterial growth at 1 ug/ml by CLSI broth microdilution method
# Staphylococcus aureus [19] = assay: Antibacterial activity against Methicillin-sensitive Staphylococcus aureus assessed as inhibition of bacterial growth at 2 ug/ml by CLSI broth microdilution method
# Enterococcus faecalis [20] = assay: Antibacterial activity against Enterococcus faecalis by CLSI broth microdilution method
# Enterococcus faecalis [21] = assay: as §1; remark: listed apart in the source
# Staphylococcus aureus [22] = assay: (§4) Antibacterial activity against Methicillin-resistant Staphylococcus aureus assessed as inhibition of bacterial growth at […] by CLSI broth microdilution method
# Staphylococcus aureus [23] = assay: Antibacterial activity against Methicillin-sensitive Staphylococcus aureus assessed as inhibition of bacterial growth at […] by CLSI broth microdilution method; set-up: Activity: scale not given: the % may be the effect or the level left
# Staphylococcus aureus [24] = assay: Antibacterial activity against Methicillin-sensitive Staphylococcus aureus assessed as inhibition of bacterial growth at 1 ug/ml by CLSI broth microdilution method
# Staphylococcus aureus [25] = assay: Antibacterial activity against Methicillin-resistant Staphylococcus aureus assessed as inhibition of bacterial growth at 4 ug/ml by CLSI broth microdilution method; method in brief: as §3
# Enterococcus faecium [26] = assay: Antibacterial activity against Enterococcus faecium by CLSI broth microdilution method
# [27] = test system: Streptococcus sp. 'group B'; assay: Antibacterial activity against Beta-hemolytic Streptococcus group B assessed as inhibition of bacterial growth at 2 ug/ml by CLSI broth microdilution method; method in brief: as §2
# [28] = test system: Streptococcus sp. 'group A'; assay: Antibacterial activity against Beta-hemolytic Streptococcus group A assessed as inhibition of bacterial growth at 0.5 ug/ml by CLSI broth microdilution method; method in brief: as §2
# Enterococcus faecium [29] = assay: Antibacterial activity against Enterococcus faecium assessed as inhibition of bacterial growth at 2 ug/ml by CLSI broth microdilution method
# Enterococcus faecalis [30] = assay: Antibacterial activity against Enterococcus faecalis assessed as inhibition of bacterial growth at 8 ug/ml by CLSI broth microdilution method; method in brief: as §2
# Enterococcus faecalis [31] = assay: Antibacterial activity against Enterococcus faecalis assessed as inhibition of bacterial growth at 0.5 ug/ml by CLSI broth microdilution method; method in brief: as §2
# [32] = test system: Streptococcus sp. 'group A'; assay: Antibacterial activity against Beta-hemolytic Streptococcus group A assessed as inhibition of bacterial growth at 1 ug/ml by CLSI broth microdilution method; method in brief: as §2
# [33] = test system: Streptococcus sp. 'group B'; assay: Antibacterial activity against Beta-hemolytic Streptococcus group B assessed as inhibition of bacterial growth at 1 ug/ml by CLSI broth microdilution method; method in brief: as §2
# Staphylococcus aureus [34] = assay: Antibacterial activity against Methicillin-sensitive Staphylococcus aureus assessed as inhibition of bacterial growth at 0.06 ug/ml by CLSI broth microdilution method; set-up: Activity: scale not given: the % may be the effect or the level left
# Enterococcus faecalis [35] = assay: Antibacterial activity against Enterococcus faecalis assessed as inhibition of bacterial growth at 4 ug/ml by CLSI broth microdilution method; method in brief: as §2
# Enterococcus faecalis [36] = assay: Antibacterial activity against Enterococcus faecalis assessed as inhibition of bacterial growth at 0.06 ug/ml by CLSI broth microdilution method; method in brief: as §2
# [37] = test system: Streptococcus sp. 'group B'; assay: Antibacterial activity against Beta-hemolytic Streptococcus group B assessed as inhibition of bacterial growth at […] by CLSI broth microdilution method; further: tested at 0.25 µg/mL
# [38] = test system: Streptococcus sp. 'group B'; assay: Antibacterial activity against Beta-hemolytic Streptococcus group B assessed as inhibition of bacterial growth at 0.06 ug/ml by CLSI broth microdilution method; method in brief: as §2
# Staphylococcus aureus [39] = assay: as §4; remark: listed apart in the source
# Staphylococcus aureus [40] = assay: Antibacterial activity against Methicillin-sensitive Staphylococcus aureus assessed as inhibition of bacterial growth at 0.5 ug/ml by CLSI broth microdilution method
# Enterococcus faecalis [41] = assay: Antibacterial activity against Enterococcus faecalis assessed as inhibition of bacterial growth at 1 ug/ml by CLSI broth microdilution method; method in brief: as §2
# Staphylococcus aureus [42] = assay: Antibacterial activity against Methicillin-resistant Staphylococcus aureus assessed as inhibition of bacterial growth at 2 ug/ml by CLSI broth microdilution method; method in brief: as §3
structure (smiles),measurement,setting,value
COc1cc(Cc2cnc(N)nc2N)cc(OC)c1OC [TRIMETHOPRIM],inhibition at […],Enterococcus faecalis [1],29.7%
same,inhibition at 0.06 µg/mL,Enterococcus faecium [2],30.4%
same,inhibition at 4 µg/mL,[3],99.5%
same,inhibition at 8 µg/mL,[4],100%
same,inhibition at 0.5 µg/mL,[5],5.9%
same,MIC50,Staphylococcus aureus [6],1 µg/mL
same,MIC90,Staphylococcus aureus [6],2 µg/mL
same,inhibition at 2 µg/mL,[7],100%
same,MIC50,Staphylococcus aureus [8],1 µg/mL
same,MIC90,Staphylococcus aureus [8],1 µg/mL
same,inhibition at 0.03 µg/mL,[9],0.8%
same,inhibition at 2 µg/mL,Enterococcus faecalis [10],67.7%
same,inhibition at 8 µg/mL,Staphylococcus aureus [11],98.7%
same,inhibition at […],[12],45.9%
same,inhibition (INH),Enterococcus faecalis [13],100%
same,inhibition at 0.06 µg/mL,Staphylococcus aureus [14],< 0.1%
same,inhibition at 0.03 µg/mL,Enterococcus faecalis [15],0.6%
same,inhibition at 8 µg/mL,Enterococcus faecium [16],41.6%
same,inhibition at 0.5 µg/mL,Enterococcus faecium [17],37.6%
same,inhibition at 1 µg/mL,Enterococcus faecium [18],38%
same,inhibition at 2 µg/mL,Staphylococcus aureus [19],97.8%
same,MIC50,Enterococcus faecalis [20],0.25 µg/mL
same,MIC90,Enterococcus faecalis [20],> 64 µg/mL
same,inhibition at […],Enterococcus faecalis [21],56.5%
same,inhibition at […],Staphylococcus aureus [22],0.2%
same,Activity,Staphylococcus aureus [23],2.4%
same,inhibition at 1 µg/mL,Staphylococcus aureus [24],90.2%
same,inhibition at 4 µg/mL,Staphylococcus aureus [25],92.5%
same,MIC50,Enterococcus faecium [26],32 µg/mL
same,MIC90,Enterococcus faecium [26],> 64 µg/mL
same,inhibition at 2 µg/mL,[27],89.2%
same,inhibition at 0.5 µg/mL,[28],98.5%
same,inhibition at 2 µg/mL,Enterococcus faecium [29],38.3%
same,inhibition at 8 µg/mL,Enterococcus faecalis [30],70.6%
same,inhibition at 0.5 µg/mL,Enterococcus faecalis [31],62.9%
same,inhibition at 1 µg/mL,[32],99.5%
same,inhibition at 1 µg/mL,[33],51%
same,Activity,Staphylococcus aureus [34],0.1%
same,inhibition at 4 µg/mL,Enterococcus faecalis [35],70%
same,inhibition at 0.06 µg/mL,Enterococcus faecalis [36],4.2%
same,inhibition at […],[37],0.5%
same,inhibition at 0.06 µg/mL,[38],0%
same,inhibition at […],Staphylococcus aureus [39],5.7%
same,inhibition at 0.5 µg/mL,Staphylococcus aureus [40],34.3%
same,inhibition at 1 µg/mL,Enterococcus faecalis [41],64.5%
same,inhibition at 2 µg/mL,Staphylococcus aureus [42],92.1%
